# Measurements reported in ChEMBL document CHEMBL4732031, “Novel fluorinated ring-fused chlorins as promising PDT agents against melanoma and esophagus cancer” (RSC Med Chem, 2021).
# Columns and labels:
# [1] = test system: A-375; assay: Photocytotoxicity against human A375 cells assessed as cell viability after 24 hrs in presence of light irradiation by MTT assay; assay type: functional, cell-based; settings: A-375, light or radiation study
# Method in brief: (§1)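 A375 (DMEM) or OE19 (RPMI 1640) cells were plated overnight and given sensitizer at 1 nM–10 μM, diluted from a 1 mg/mL DMSO stock, with a 1% DMSO vehicle control. After 24 h dark incubation at 37 °C, cells were PBS-washed and refed.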
# [2] = test system: OE19; assay: Photocytotoxicity against human OE19 cells assessed as cell viability after 24 hrs in presence of light irradiation by MTT assay; assay type: functional, cell-based; settings: OE19, light or radiation study; method in brief: as §1
# [3] = test system: A-375; assay: Cytotoxicity against human A375 cells assessed as cell viability measured after 24 hrs by MTT assay; assay type: cell-based; settings: A-375, 24 h
# Method in brief: (§2)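 Dark control run in A375 (DMEM) or OE19 (RPMI 1640) cells, plated overnight. Sensitizers were diluted from a 1 mg/mL DMSO stock and given at 1 nM–10 μM, with a 1% DMSO vehicle control. Cells were incubated 24 h at 37 °C in the dark, PBS-washed, refed and not irradiated. Read-out was MTT (0.5 mg/mL, 4 h) with formazan dissolved in HCl/isopropanol, as % of vehicle; IC50 taken from dose–response curves.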
# [4] = test system: OE19; assay: Cytotoxicity against human OE19 cells assessed as cell viability measured after 24 hrs by MTT assay; assay type: cell-based; settings: OE19, 24 h; method in brief: as §2
# [5] = Drug uptake in human A375 cells at 500 nM incubated for 24 hrs by fluorescence emission spectroscopic analysis; assay type: ADME, cell-based; settings: a-375, 24 h, 0.5 µM
# Method in brief: (§3)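 Cells (5 × 10^5) were exposed to 500 nM sensitizer for 24 h in the dark, then PBS-washed, disrupted in DMSO, scraped and centrifuged. Supernatant fluorescence was read with excitation at 405 and 420 nm. Intracellular concentration was calculated from a calibration curve of each sensitizer in DMSO; mean ± SE.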
# [6] = Drug uptake in human OE19 cells at 500 nM incubated for 24 hrs by fluorescence emission spectroscopic analysis; assay type: ADME, cell-based; settings: oe19, 24 h, 0.5 µM; method in brief: as §3
Drug uptake [5] [nM],Drug uptake [6] [nM],SMILES,IC50 [1] [µM],IC50 [2] [µM],IC50 [3] [µM],IC50 [4] [µM]
128,,OCc1nn2c(c1CO)CC1c3nc(c(-c4c(F)c(F)cc(F)c4F)c4ccc([nH]4)c(-c4c(F)c(F)cc(F)c4F)c4nc(c(-c5c(F)c(F)cc(F)c5F)c5ccc([nH]5)c3-c3c(F)c(F)cc(F)c3F)C=C4)C1C2 (stereo not given),0.072,0.056,> 10,> 10
,,COC(=O)c1nn2c(c1C(=O)OC)CC1c3nc(c(-c4c(F)c(F)c(F)c(F)c4F)c4ccc([nH]4)c(-c4c(F)c(F)c(F)c(F)c4F)c4nc(c(-c5c(F)c(F)c(F)c(F)c5F)c5ccc([nH]5)c3-c3c(F)c(F)c(F)c(F)c3F)C=C4)C1C2 (stereo not given),6.68,5.61,> 10,> 10
148,,COC(=O)c1nn2c(c1C(=O)OC)CC1c3nc(c(-c4c(F)c(F)c(NCCOCCO)c(F)c4F)c4ccc([nH]4)c(-c4c(F)c(F)c(NCCOCCO)c(F)c4F)c4nc(c(-c5c(F)c(F)c(NCCOCCO)c(F)c5F)c5ccc([nH]5)c3-c3c(F)c(F)c(NCCOCCO)c(F)c3F)C=C4)C1C2 (stereo not given),0.913,0.105,> 10,> 10
254,202,OCCOCCNc1c(F)c(F)c(-c2c3nc(c(-c4c(F)c(F)c(NCCOCCO)c(F)c4F)c4ccc([nH]4)c(-c4c(F)c(F)c(NCCOCCO)c(F)c4F)c4nc(c(-c5c(F)c(F)c(NCCOCCO)c(F)c5F)c5ccc2[nH]5)C2Cc5c(CO)c(CO)nn5CC42)C=C3)c(F)c1F (stereo not given),0.013,0.027,> 10,> 10
